Assay outcomes: PubChem, several laboratories
Compounds with a hit are over-represented: about 3.8% of the library has one in this group of screens.
GPR7 antagonist: antagonists of human GPR7 (neuropeptides B/W receptor 1); GPR7-expressing cells, fluorescence antagonist assay; inhibition, % at 4.4 µM; 290,000 tested, 1.1% active; AID 1861; in the data active = inhibition above about 16%, passing the limit was not always enough;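 note: cells stimulated with the agonist NPW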
MPTP block: inhibitors of mitochondrial permeability transition pore; isolated mouse mitochondria, Ca2+ swelling absorbance, 30 min; inhibition, % at 10 µM; 360,000 tested, 1.4% active; AID 602449;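 active = inhibition of 50% or more, scaled per plate between neutral and stimulator controls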
CHO parental Ca: counter-screen for OX1R antagonists: effect in parental CHO cells; 330,000 tested, 0.63% active; AID 463079; parental CHO-K1, ATP-induced calcium, Fluo-8 fluorescence; inhibition, % at 5.6 µM;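 active = inhibition above that plate's mean sample inhibition plus 3 SD, cut at about 26% in these data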
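Assay system: parental CHO cells; Read-out basis: percent inhibition of ATP-evoked calcium rise, normalized to controls; Benchmarks: ATP and no-ATP DMSO wells; Compound dosing: single nominal dose of 5.6 µM per compound; Signal: Fluo-8 calcium dye fluorescence; Also added: ATP as calcium-mobilizing challenge; Repeats: singlicate.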
OX1R antag-1: antagonists of human orexin 1 receptor; CHO/OX1R cells, Fluo-8 calcium fluorescence, orexin A; inhibition, % at 5 µM; 330,000 tested, 0.43% active; AID 434989;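 active = inhibition above its plate's threshold, mean inhibition of all tested compounds on the plate plus 3 SD, cut at about 37% in these data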
Target sequence (O43613 whole entry, looked up): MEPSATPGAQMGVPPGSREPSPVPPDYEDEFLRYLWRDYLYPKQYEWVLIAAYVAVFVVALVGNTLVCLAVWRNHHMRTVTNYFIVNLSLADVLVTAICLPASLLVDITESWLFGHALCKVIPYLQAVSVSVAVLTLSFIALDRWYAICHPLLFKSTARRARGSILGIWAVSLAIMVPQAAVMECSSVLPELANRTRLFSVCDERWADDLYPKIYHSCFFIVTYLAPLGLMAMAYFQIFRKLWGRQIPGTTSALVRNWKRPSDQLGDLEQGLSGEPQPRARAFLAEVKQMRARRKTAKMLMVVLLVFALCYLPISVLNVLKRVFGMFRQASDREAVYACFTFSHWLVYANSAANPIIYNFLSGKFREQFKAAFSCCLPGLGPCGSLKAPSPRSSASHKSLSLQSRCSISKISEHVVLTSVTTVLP
OX1R antag-2: blocks the human orexin 1 receptor; O43613; OX1R-expressing cells, FRET antagonist read-out; inhibition, % at 6.6 µM; 330,000 tested, 1.8% active; in the data active = inhibition mostly above about 38%, no sharp cut-off; inactive = mostly below about 40%
MPTP counter: membrane potential counter-screen of mitochondrial pore inhibitors; shares compounds with MPTP block; isolated mitochondria, Rhodamine 123 fluorescence; inhibition, % at 10 µM; 5,000 tested, 78% active; AID 624504; in the data active = inhibition above about 22%
Numbers stand for hits; - = inactive; . = no result given.

SMILES	GPR7 antagonist	MPTP block	CHO parental Ca	OX1R antag-1	OX1R antag-2	MPTP counter
Cc1ccc(C)c(OCCC(=O)Nc2cccc(S(=O)(=O)NC3=NCCCCC3)c2)c1	.	-	-	-	-	.
Cc1cc(Br)ccc1NC(=O)CNC(=O)Cc1ccc(S(=O)(=O)N2CCOCC2)s1	.	-	-	-	-	.
CC(=O)c1ccc(N2CCN(C(=S)Nc3ccccc3)CC2)cc1	-	-	-	-	-	.
O=C1NC(=S)SC1=Cc1ccc(Cl)cc1	.	95	.	.	.	79
O=C(NCCCN1CCCC1)Nc1ccccc1[N+](=O)[O-]	-	-	-	-	-	.
CCOC(=O)C1=C(C)Nc2ccccc2N/C1=N\S(=O)(=O)c1cccc(Cl)c1	.	-	-	-	-	.
CCCOC(=O)c1ccc(Oc2cn[nH]c2-c2ccc(OCC)cc2O)cc1	-	-	-	-	-	.
CCOc1ccc(C(=O)NC(C(=O)NCc2cccnc2)C(C)C)cc1 (configuration not stated)	-	-	-	-	-	.
CCc1ccc(NC(=O)Nc2cccc(OC)c2)cc1	-	63.0	-	-	-	77.3
Cc1cccc(C)c1NC(=S)N(CCCN1CCOCC1)Cc1cccnc1	-	-	-	-	-	.
O=C(CSc1nc(Nc2ccccc2)nc(N2CCOCC2)n1)Nc1cccc([N+](=O)[O-])c1	-	-	-	-	-	.
O=C(CSCc1ccccc1)NNC(=S)Nc1cccc(Cl)c1Cl	-	92.2	-	-	-	102.8
O=C(Nc1ccc(F)c(Cl)c1)C1CC2CCC1C2 (configuration not stated)	.	57	-	-	-	79
O=S1(=O)c2cccc3cccc(c23)N1Cc1nnc(-c2ccccc2Br)o1	-	76	32	-	-	47
COc1cc([N+](=O)[O-])ccc1NC(=S)Nc1cc(C(=O)OC(C)C)cc(C(=O)OC(C)C)c1	-	91.5	-	-	-	83.7
Cc1cccc(-n2ncc3c2CCCC3NC(=O)CN2CCOC2=O)c1C (configuration not stated)	-	-	-	-	-	.
c1ccc2c(c1)ncn2CCCCOc1ccc2c(c1)CCC2	-	88.3	36.9	-	-	95.8
CC1CCN(CC(=O)Nc2ccc(C(=O)N3CCCCC3)cc2)CC1	-	-	-	-	-	.
CC(O)CNCc1ccc(-c2ccccc2)cc1 (configuration not stated)	-	-	-	-	-	.
Cc1cccc(OCC(=O)Nc2nc3ccc([N+](=O)[O-])cc3s2)c1C	-	68.9	-	-	-	83.0
Cc1cc(C(=O)CSc2nnc(-c3ccccc3)n2Cc2ccc3c(c2)OCO3)c(C)n1C	-	-	-	-	-	.
COc1ccc(NC(=O)C2Cc3c(-c4cccc(F)c4)ccnc3O2)cc1OC (configuration not stated)	.	68	.	.	.	65
Cc1nnc(NC(=O)c2ccc(S(=O)(=O)C(F)F)cc2)s1	-	-	-	-	-	.
S=C(Nc1ccc(OCc2ccccc2)cc1)Nc1cccc(Cl)c1Cl	-	85.6	-	-	-	79.0
O=C(O)C1C=CC(C(=O)O)c2ccccc21 (configuration not stated)	.	-	.	.	.	.
CN(NC(=O)C(=O)NCc1ccco1)C(=O)Nc1ccc(Cl)cc1	.	85	.	.	.	109
Cc1ncc([N+](=O)[O-])n1CCOC(=O)Nc1ccc([N+](=O)[O-])cc1	-	77	-	-	-	71
O=C(c1ccc(NC(=S)Nc2ccc(Cl)c(Cl)c2)cc1)N1CCCC1	-	103	-	-	-	92
CC(C)(C)c1ccc(/C=C/C(=O)Nc2ccncc2)cc1	-	98	-	-	-	92
